Values after ≈ are worked out from the molar mass of the structure shown.
Key:
Type in all cases: functional
[1] = test system: Biomphalaria glabrata; experiment: Molluscicidal activity against Biomphalaria glabrata assessed as mortality after 24 hrs by microscopy
How it was run: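 Snails exposed to samples dissolved in 100 μl DMSO and diluted to 100 ml with distilled H₂O. After 24 h, snails counted dead when no heartbeat was seen under the microscope.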

[2] = test system: KB; experiment: Cytotoxicity against human KB cells after 72 hrs; conditions: read-out: ED50 (the source's name)
How it was run: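 KB cells were grown in BME with 10% heat-inactivated FBS at 37° under 5% CO₂. Samples in DMSO (final 0.5%) were added at log growth phase, at five concentrations, for 72 h. Growth was measured by protein determination as a percentage of DMSO-only controls, corrected for starting cell number. Assays were run in duplicate, and ED₅₀ was taken from semilogarithmic plots of the averaged data.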

[3] = test system: Micrococcus luteus; experiment: Antibacterial activity against Micrococcus luteus ATCC 9341 by bioautographic assay
How it was run: (§1)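 Overnight 37° nutrient-broth cultures; the developed TLC plate was dipped in the bacterial suspension and held moist at 37° for 20 h. It was then sprayed with 0.5% iodonitrotetrazolium chloride in H₂O and kept a further 4 h moist at 37°. Pure compounds were spotted (3 mm) at 0.1–5 μg in CH₂Cl₂, with chloramphenicol as positive control.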

[4] = test system: Bacillus subtilis; experiment: Antibacterial activity against Bacillus subtilis ATCC 6633 by bioautographic assay; how it was run: as §1
[5] = test system: Escherichia coli; experiment: Antibacterial activity against Escherichia coli ATCC 25922 by bioautographic assay
How it was run: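 Bioautography used an overnight 37° nutrient-broth culture, and the developed TLC plate was dipped in the suspension. It was incubated moist at 37° for 6 h, sprayed with 0.5% aqueous iodonitrotetrazolium chloride, then kept moist at room temperature for 15 h. White zones against pink colonies marked inhibition. Pure compounds were spotted (3 mm) at 0.1–5 μg in CH₂Cl₂, with chloramphenicol as positive control.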

SMILES	LC100 [1]	EC50 [2]	MIC [3]	MIC [4]	MIC [5]
COc1cc(O)c(C(=O)CCc2ccccc2)c(O)c1	>30 ppm	> 10 µg/mL	0.3 µg	0.3 µg	>5 µg
COC(=O)c1ccc2c(c1)C[C@H](C(C)(C)O)O2 [ANODENDROIC ACID METHYL ESTER]	–	> 10 µg/mL	>5 µg	3.2 µg	>5 µg
COc1cc(O)c(C(=O)CCc2ccc(O)cc2)c(O)c1 [ASEBOGENIN]	12 ppm	> 10 µg/mL	0.6 µg	0.1 µg	>5 µg
O=C(N[C@H](CO)[C@H](O)c1ccc([N+](=O)[O-])cc1)C(Cl)Cl [CHLORAMPHENICOL]	–	–	0.05 µg	0.02 µg	0.05 µg
COC(=O)c1ccc(O)c(C(C=C(C)C)c2c(OC)cc(O)c(C(=O)CCc3ccccc3)c2O)c1 (stereo not given) [PIPERADUNCIN A]	–	2.3 µg/mL (≈ 4.69 µM)	1.6 µg	1.6 µg	>5 µg
COC(=O)c1ccc(O)c([C@H]2c3c(OC)cc(O)c(C(=O)CCc4ccccc4)c3O[C@@H]2C(C)(C)O)c1 [PIPERADUNCIN B]	–	4.7 µg/mL (≈ 9.28 µM)	0.4 µg	0.2 µg	>5 µg
COc1cc(O)c(C(=O)CCc2ccccc2)c(O)c1Cc1c(OC)cc(O)c(C(=O)CCc2ccccc2)c1O [PIPERADUNCIN C]	–	> 10 µg/mL	3 µg	1.5 µg	>5 µg
COc1cc([C@@H]2c3cc4c(cc3[C@H](O)[C@H]3COC(=O)[C@H]23)OCO4)cc(OC)c1OC [PODOFILOX]	–	0.0003 µg/mL (≈ 0.000724 µM)	–	–	–
COc1cc(O)c2c(c1)O[C@H](c1ccc(O)cc1)CC2=O [SAKURANETIN]	>30 ppm	10 µg/mL (≈ 34.9 µM)	2 µg	0.5 µg	>5 µg

Source: ChEMBL document CHEMBL1149025, “Cytotoxic and antibacterial dihydrochalcones from Piper aduncum” (1994)
